System: MS2 coat protein
Experiment: apparent Kd, MS2 coat protein; higher = weaker binding; RNA-MaP array
Method in brief: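 Binding of fluorescently labeled MS2 coat protein, at 1.5 nM to 3 μM and room temperature, was measured with or without input ligand on designed RNAs transcribed on an Illumina sequencing chip from sequenced DNA templates. Apparent Kd was defined as the median of per-cluster binding-curve fits. No design measured on fewer than 10 clusters was kept.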

[1] = designed as: OFF switch for theophylline, no ligand
[2] = ligand present: theophylline, designed as: OFF switch for theophylline
[3] = designed as: OFF switch for flavin mononucleotide, no ligand
[4] = ligand present: flavin mononucleotide, designed as: OFF switch for flavin mononucleotide
[5] = designed as: ON switch for flavin mononucleotide, no ligand
[6] = ligand present: flavin mononucleotide, designed as: ON switch for flavin mononucleotide
[7] = designed as: ON switch for theophylline, no ligand
[8] = ligand present: theophylline, designed as: ON switch for theophylline

Sequence	apparent Kd [3] [nM]	apparent Kd [4] [nM]	apparent Kd [5] [nM]	apparent Kd [6] [nM]	also measured
CGACACCAGGCAAUCCAUCACCCGGCUGAUACCAGCUCUUUUGGAAGCCCUUGGCAGCAGAGAACAUGAGGAUCACCCAUGUCAG	–	–	–	–	apparent Kd [1]: 14.6 nM; apparent Kd [2]: 21.2 nM
CGAUACAAAUAAAGCGUUCGUCCGCCAGAUACCAGAUUCAUUUCCAUCCCUUGGCAGCUGUCGACAUGAGGAUCACCCAUGUUUG	–	–	–	–	apparent Kd [1]: 18.3 nM; apparent Kd [2]: 20.9 nM
CGCGCUGAAGGAUAUGCAUUGGACUACAUGAGGAUCACCCAUGUCCCGUCUUGUGGACCCGCAGAAGGUCACUACC	9.25	12	–	–	–
CGGAAACAAGUAGGAUAUCACUUGAAUGUACAUGAGGAUCACCCAUGUUCCUUACGGCCGCGUUUUGAGAAGGACUAUUCAAAA	17.6	15	–	–	–
CGGAUUUGGUAGAAGGUUUCGUCACAUAUCGCAAAAGGAUAUACUAAACAUGAGGAUCACCCAUGUGUCGUGGGAGUUAAUUCA	72.3	70.5	–	–	–
CGGUCACAUGAGGAUCACCCAUGUAAGGAUAUAGAUGUCUGUGUCAACCGACGGGCUUCUAGAAGGUACGGAUG	18.6	18.1	–	–	–
CGUAAUAACUCACAGGAUAUGCGAGAGGAGACAUGAGGAUCACCCAUGUGACCAUGAAUAUUCCUGCAGAAGGGUGAUAAAUCAUU	–	–	13	18	–
CGUAAUGCACUAGGAUAUGUUGUAUAUACAACGACAGAAGGAGUUCCACAUGAGGAUCACCCAUGUCCAAACCAAUACUCAUCG	–	–	78.2	64	–
CUCAAUUAAGAGAAGGUUACUUGUGUUACGUGUAAAGGAUAUCUAAGCGCUAGGCACAUGAGGAUCACCCAUGUUCCUGCCUUU	–	–	7.64	6.03	–
CUCGAGUUUACAGGAUAUUAGGAAAUCGGAUAUUAAGAAGGGUAAAUGUACAUGAGGAUCACCCAUGUUCUCUGCUGCGUCAUA	15.4	14.5	–	–	–
CUCUAACAAGGAUAUACAUGUCCCAGGAUCCUAUAGGCUUUACAUGAGGAUCACCCAUGUAGAAGGUGUAUUAC	18.7	16.4	–	–	–
CUGAAGUCUGACCCUCGAAACAUGAGGAUCACCCAUGUAGUCAGAAGGCGAUUGUGAGCAGGAAUCGAGGAUAUGAACUAGUUU	7.72	10	–	–	–
CUUCAGGCGGAGGAUAUCUUACAGUUAUCGUACAGAGAAGGCCGCACAUGAGGAUCACCCAUGUCAGGCGACUU	29.8	162	–	–	–
CUUCCCACGUAGAAGGUGCACCAGUUAACCAAUAACAGGUUGACAUGAGGAUCACCCAUGUUUCGCAAGGAUAUACUGUUCACG	–	–	48.5	34.8	–
CUUGGAAGACAGAAGGGCAUCCACCCGGGACCAGCAGGAUAUGUCAACGGUAGCCGAAAACAUGAGGAUCACCCAUGUCAGAAG	–	–	75.8	30.1	–
GAAAUAUAGUCAGGAUAUCAGGACAUGAGGAUCACCCAUGUACUGAAUGGGCUGGUGAAAAGAGAUGAGAAGGGACACACUAGA	6.23	5.78	–	–	–
GAACAUCGAGGAUAUACAUGAGGAUCACCCAUGUAUUAGAGGGUGCCCUAGCUCAAAAGUAGAAGGCGACAGGU	9.8	12.7	–	–	–
GAAGAACCCGGAGGAUAUGCAAAGGAACAUGAGGAUCACCCAUGUUUCUUUCGGAAAUCUAGUGAGCAGAAGGCCGAAAGGAAC	–	–	13.1	7.95	–
GAAUUAAAUCAAGGAUAUCUGUGGAAGCGGACCUCUUACAUGAGGAUCACCCAUGUUCGCGAGCAAGAGAAGGUGAUUAGCGAA	414	131	–	–	–
GACAAGACAGGAUAUACAUAUAUGUAGCACGAAGAGUUAAGACAUGAGGAUCACCCAUGUAGAAGGGUCAUAAA	19.2	17.7	–	–	–
GACACCGGUAUGGAGGAUAUGGGAGACAGUACAUGAGGAUCACCCAUGUCGUUAAGAAGAUAUCACCAGAAGGCCACUCGGUCGAG	–	–	13.5	9.63	–

Sequence	apparent Kd [3] [nM]	apparent Kd [4] [nM]	apparent Kd [5] [nM]	apparent Kd [6] [nM]	also measured
GACAUCAUAGGAGGAUAUGUUUUCUAAAGACUGACAGAAGGCCAGAACAGUAAGAACAAAAGACAUGAGGAUCACCCAUGUGUU	–	–	16.6	9.36	–
GACAUGAGGAUCACCCAUGUGGGAAAGGUGUACUCUUGCGACUAGGAUAUGUUGUGGUCCCAGAGACAGAAGGAGUGGCGACGU	52.1	42	–	–	–
GACUUGCAAGAGAAGGCGGCCACCAAUCAUCGGAGUGUAAACUCUACAUGAGGAUCACCCAUGUCCGAGGAUAUCUUCAUCAGU	–	–	59.9	69.8	–
GAGGCGAAGGAGAAGGCCGCCAGUAAAGGUGACCGUAACAUGAGGAUCACCCAUGUGGAAUAAACGGAGGAUAUCCCUUCUCAG	19	21.8	–	–	–
GAUAGUGAUCCGGGUUACAUGAGGAUCACCCAUGUUACAAAUAGAAGGUCAGAACAAAAUUGAAAGAAGGAUAUAUUUUCAUUG	44.1	39.6	–	–	–
GAUCAACAUGAGGAUCACCCAUGUCAGGAUAUGCAGACAGUCUUUACGUCAGUCGUAAGCAGAAGGGACUACGG	52.5	69.6	–	–	–
GAUGCAACGCAGAAGGUAACCCAAUUAGGAGAUCUACAUGAGGAUCACCCAUGUAUUUGGAAAAUUAAGGAUAUGCCGAGGAUC	14.7	19.5	–	–	–
GAUUGGCUAGGAUAUACAGUGUCUAAGUCGACACCGUGAUAACAUGAGGAUCACCCAUGUAGAAGGAGCACAAA	6.78	11.4	–	–	–
GCACGAGUAAGACCUGACUUCAACAAUGAUACCAGACUAGUAAACGUCCCUUGGCAGCAUCAGACAUGAGGAUCACCCAUGUGGC	–	–	–	–	apparent Kd [1]: 27 nM; apparent Kd [2]: 29.4 nM
GCAGGCGUUAAGAAGGUUCUCCCACAUGAGGAUCACCCAUGUUGACAUGCUAGAGUCAUUACAAGAAAGGAUAUUAGCGAAUUG	–	–	114	25.8	–
GCGGUCCACUUGGAUACCAGCAGAUUAAUAAACAUGAGGAUCACCCAUGUAAGCGCCUUGUGCCCUUGGCAGCCAGGGUGGUCAG	–	–	–	–	apparent Kd [7]: 83.8 nM; apparent Kd [8]: 46.3 nM
GCGUUGGCCACGGCCGCCACUCAGGUACCGCGCGUAGUGAACUUACAUGAGGAUCACCCAUGUCUGAGGACCGGGUGGCCGCCAC	–	–	–	–	apparent Kd (designed as: ON switch for tryptophan, no ligand): 37.3 nM; apparent Kd (ligand present: tryptophan, designed as: ON switch for tryptophan): 46.2 nM
GCUAGCGGUAAGAAGGCAUAGACCAAAACUUCAUGAGGAUAUUAUUUGCGGCAUUCGCUCCAAGGACAUGAGGAUCACCCAUGU	–	–	15.4	16.3	–
GCUCAGGAAGGAUAUACUGAAGCUAACAUGAGGAUCACCCAUGUCCUAGGUAAGUAUCUGGUAGAAGGUCCGCGUA	24.9	32.5	–	–	–
GGAAGUCAAGGAUAUACAUGAGGAUCACCCAUGUCAGGUGCCAAUUAUGUUCUAUAGUGUAGAAGGUGACAAUG	112	183	–	–	–
GGACCAAGGAGGGAGGAUAUCACAUACAAAACAUGAGGAUCACCCAUGUAGAAGAGACAAGAUACAGAGAAGGCCCAGAAAUAAAA	–	–	14	9.27	–
GGAUAACCGAAGAAGGAGGUUUGUAUGGAAUACCUAGGAUAUUCGCGAGCGUGGGCCACAUGAGGAUCACCCAUGUCGGCAGUU	12.8	10.4	–	–	–
GGCACACAUGAGGAUCACCCAUGUGGCGAUACCAGUUGAUGGUAAAACCCUUGGCAGCGCCAGUCACAUGCAGAUAGUUACUGAA	–	–	–	–	apparent Kd [7]: 13.9 nM; apparent Kd [8]: 16.5 nM
GGCGAUCAGUGAGGAUAUUCCGCGCAAAUACUAGAAGAAGGCACGUAUCAAGGGUUCAGAACAUGAGGAUCACCCAUGUCAAGC	–	–	14	10.1	–
GGCGUGUACACAGGAUAUGAUACAUGAGGAUCACCCAUGUUCGCGCUGGAUCUACGUGAGAACGAUCAGAAGGGUGCUGCAGGG	–	–	398	229	–

— the EternaBench riboswitch data
